Measurements of several laboratories.
Lines come from different studies, so protocols differ. pIC50, pKi: −log10 of the molar value.
Target: Carbonic anhydrase 9 (CA9, Homo sapiens, UniProt Q16790)
Read-out: enzyme activity
Action: inhibitor

SMILES	assay	endpoint	result
Cc1ccc(-c2ccc(Nc3ccc(S(N)(=O)=O)cc3)nn2)cc1S(=O)(=O)N1CCCCC1	–	pIC50	8.10
NS(=O)(=O)c1ccc(NC2=NC(=O)/C(=C\c3ccc(O)cc3)S2)cc1	–	pIC50	6.69
Cn1cc(-c2cccc3oc(C(=O)NC4CCCN(CC(=O)Nc5ccc(S(N)(=O)=O)cc5)C4)cc23)nn1 (stereo not shown)	–	pIC50	7.52
NS(=O)(=O)c1ccc(-n2nccc2-c2ccc(N3CCOCC3)cc2)cc1	–	pKi	6.61
COc1ccc(C(=O)/C=C/c2cccc3ccccc23)cc1S(N)(=O)=O	–	pKi	5.79
NS(=O)(=O)c1ccc(CCNC2=NS(=O)(=O)c3ccc(Cl)cc3N2)cc1	stopped-flow	pKi	7.43
COc1cc(/C=C2/SC(Nc3ccc(S(N)(=O)=O)cc3)=NC2=O)cc(OC)c1OC	–	pIC50	7.40
COc1ccc(C(=O)/C=C/c2cc3c(cc2Br)OCO3)cc1S(N)(=O)=O	–	pKi	5.09
Cc1ccc(C(=O)Nc2ccc(C(=O)Nc3cccc(S(N)(=O)=O)c3)cc2)s1	–	pIC50	6.39
NS(=O)(=O)c1ccc(-n2nccc2-c2ccc(N3CCCCC3)cc2)cc1	–	pKi	6.64
